KCNQ1 act – potentiates or activates the human KCNQ1 potassium channel; P51787; CHO-K1 KCNQ1, thallium flux FluxOR fluorescence; hits give high values; B-score at 10 µM; 310,000 tested, 0.35% active; AID 2648;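 active = fluorescence ratio B-score, a plate-corrected score, at least three library SD, with initial intensity B-score within 5 SD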
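Assay system: stable KCNQ1 CHO-K1 line; medium: assay buffer, equal DMSO in all wells; timing: 90 min dye loading and 20 min compound exposure, both at room temperature; technique: kinetic FluxOR thallium fluorescence, 10-s 1-Hz baseline, 110-s post-stimulus read; read-out basis: B score of baseline-normalized fluorescence ratio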
KCNQ1 inh – blocks the human KCNQ1 potassium channel. B-score at 10 µM. CHO-K1 KCNQ1, FluxOR thallium flux fluorescence; hits give high values. P51787. 310,000 tested, 1.3% active;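 active = compounds whose thallium flux B-score, printed positive for inhibition, exceeds three library SD while starting fluorescence stays within three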;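 also: channel opened by potassium depolarization with thallium stimulus after 20 min compound exposure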
KCNK9 inh – blocks the human KCNK9 two-pore domain potassium channel; HEK293 KCNK9, FluxOR thallium flux fluorescence; hits give low values; B-score at 10 µM; 310,000 tested, 1.2% active; AID 488922;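 active = ratio B-score over 3 SD below the library mean, with starting fluorescence within 5 SD of its mean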;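 also: negative B-score means less thallium flux so channel inhibition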
Kir21 block – Kir2.1 (mouse) channel inhibition; P35561; HEK293-Kir2.1, FluxOR thallium flux fluorescence; hits give low values; B-score at 10 µM; 310,000 tested, 0.85% active; AID 1672;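 active = fluorescence ratio B-score at or below minus 3 SD of library scores, with starting-brightness B-score within 2 SD, cut at about -4.2 in these data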;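 also: channel flux triggered by added potassium and thallium sulfate stimulus; B-score of peak minus minimum fluorescence over baseline after thallium stimulus; more negative B-score means stronger Kir2.1 block with less thallium influx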
hERG rescue – compounds protecting human hERG from proarrhythmic drug block | Q12809 | CHO-hERG, FluxOR thallium flux, dofetilide IC70 present | activation (rescue from dofetilide block), less the hit threshold, % at 10 µM | 310,000 tested, 0.51% active | AID 1511;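 active = activation above the mean of controls blocked by dofetilide plus 5 SD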;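 also: thallium influx through hERG after potassium depolarization seen as dye fluorescence rise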
KCNK3 inh – human KCNK3 channel inhibition, primary screen. B-score at 10 µM. O14649. AID 602410. CHO-KCNK3 thallium flux, FluxOR fluorescence; hits give low values. 340,000 tested, 0.84% active;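 active = B-score under library mean minus 4 SD, starting fluorescence ratio at most library mean plus 5 SD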;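 also: more negative B-score means stronger inhibition of thallium flux through KCNK3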
The depositor's hits bear a star; i = inactive; . = no result shown. Rows were chosen to be rich in hits. Some 3.7% of all compounds tested hit in one or more screens of this group.

SMILES	KCNQ1 act	KCNQ1 inh	KCNK9 inh	Kir21 block	hERG rescue	KCNK3 inh
CCN(CC)S(=O)(=O)c1ccc(N2CCOCC2)c(NC(=O)c2[nH]c(C)c(C(C)=O)c2C)c1	.	.	.	.	.	i
COc1ccccc1-c1cccc([C@@H]2C[C@H]3[C@H](CON3C)CN2S(=O)(=O)c2ccccc2C)c1	.	.	.	.	.	i
COc1ccccc1CCNCc1ccc(OC)c(OCc2ccccc2)c1	i	i	i	-8.5*	-24.3	i
CCc1nc(SCC(=O)Nc2cc(OC)ccc2OC)c2c(C)c(C)sc2n1	i	i	-6.62*	-0.5	-5.7	i
O=C(Nc1cccc(C(F)(F)F)c1)C(SCCO)c1ccccc1 (stereo unspecified)	i	i	-7.45*	-1.27	-11.3	i
CN(Cc1ccccc1)C(=O)c1cccc(NC(=O)Cc2ccc(NC(=O)C3CCCN(C(=O)C4CCCC4)C3)cc2)c1 (stereo unspecified)	.	.	.	.	.	i
Cc1ccc(/C=C/c2ccc(N(C)C)cc2)[n+](C)c1	i	9*	i	-5.46	-29.1	i
CN(C)c1ccc(C(CNC(=O)Cc2cccc3ccccc23)N(C)C)cc1 (stereo unspecified)	i	i	i	-0.82	-3.5	i
COc1cc(/C=N/O)ccc1OCc1ccc(Cl)cc1	i	i	i	-0.47	-5.9	.
Cc1ccc(C(=O)N(C)CC(=O)Nc2ccc(Cl)c(C(F)(F)F)c2)cc1S(=O)(=O)N1CCCCC1	.	.	.	.	.	-10.9*
CC(C)CN(C(=O)COC(=O)CN1C(=O)c2ccccc2C1=O)c1c(N)n(Cc2ccccc2)c(=O)[nH]c1=O	i	i	i	0.37	-15.0	i
O=C(NCc1ccccc1Cl)C1CCC(CNc2nc(=S)[nH]c3ccccc23)CC1 (stereo unspecified)	i	i	i	1.35	5.6*	i
COc1ccc(-n2sc3c(c2=S)-c2cc(OC)ccc2NC3(C)C)cc1	i	i	i	0.23	-8.7	i
CN(C)c1ccc(/C=C/c2cc[n+](C)cc2)cc1	i	7*	i	-4.6	-14.9	i
CC1CCCN(C(=O)COC(=O)c2cc(Br)ccc2O)C1 (stereo unspecified)	.	.	.	.	.	i
COc1ccccc1NS(=O)(=O)c1ccc2oc(N)nc2c1	i	i	i	-4.33*	-8.2	i
CCc1c2ccccc2nn1-c1ccccc1C(=O)C(C)=O	i	i	i	-4.83*	-2.3	i
Cc1c(-c2ccccc2)nc2ccccc2c1C(=O)OCC(=O)Nc1ncc(C(F)(F)F)cc1Cl	i	9*	i	-0.54	-10.0	i
CCCC(=O)Nc1cccc(C(=O)Nc2ccccc2OCC)c1	i	i	-7.8*	0.15	-8.7	.
CCCN(C(=O)c1cccs1)c1c(N)n(Cc2ccccc2)c(=O)[nH]c1=O	.	.	.	.	.	i
O=C(NC(=S)Nc1ccc2c(c1)OCCO2)c1ccccc1	i	i	i	0.85	-9.7	i
NC(=O)NCC(c1ccccc1)C1CCCCC1 (stereo unspecified)	i	i	i	-0.35	-2.6	i
CC1Cc2ccccc2N1S(=O)(=O)c1cccc(C(=O)NCc2ccncc2)c1 (stereo unspecified)	.	.	.	.	.	-9.55*
O=C(NCC(c1ccco1)N1CCCCC1)c1ccc(COc2ccc(Cl)cc2)cc1 (stereo unspecified)	.	.	.	.	.	i
CCn1c(C(=O)NCCCN2CCc3ccccc3C2)cc2sccc21	i	i	i	-2.41	-13.1	i
SMILES	KCNQ1 act	KCNQ1 inh	KCNK9 inh	Kir21 block	hERG rescue	KCNK3 inh
CC(=O)Nc1ccc(NC(=O)CSc2nc(N)c(NC(=O)c3ccccc3F)c(=O)[nH]2)cc1	i	i	i	-0.54	-6.0	i
Cc1c(CC(=O)N2C[C@H]3C[C@@H](C2)c2cccc(=O)n2C3)c(=O)oc2cc3occ(C(C)(C)C)c3cc12	i	i	i	-0.17	-18.4	i
O=C(NNc1c(F)c(F)cc(F)c1F)c1cc2ccccc2oc1=O	i	i	i	-1.85	9.9*	i
CCCc1cc(=O)[nH]c(SCC(=O)NC(=O)c2ccccc2)n1	i	i	i	0.12	-9.0	i
Cc1cc(C)n2nc(C(=O)N3CCOCC3)nc2n1	i	i	i	-0.4	8.0*	i
Cc1csc2c(N3CCN(C(=O)NC(C)(C)C)CC3)ncnc12	i	i	i	0.74	-4.8	i
Cc1ccc(-n2c(SCc3cn4ccsc4n3)nc3ccccc3c2=O)cc1	i	7*	i	-0.01	-12.4	i
CCCSc1nc(C)cc(C)c1S(=O)(=O)c1ccccc1C	i	i	-7.46*	-1.36	-1.5	i
CNCCCCOc1ccc(C(C)(C)C)cc1Cl	i	i	i	-4.87*	-11.2	i
CN(C)C(CNC(=O)c1ccc(C(=O)c2ccccc2)cc1)c1ccccc1 (stereo unspecified)	i	i	i	-2.11	-5.3	i
CSCCC(C(=O)N(C)CC(=O)Nc1cccc(F)c1)N1C(=O)c2ccccc2C1=O (stereo unspecified)	.	.	.	.	.	i
CCn1c2ccccc2c2cc(/C=N/NC(=O)c3ccc(O)cc3)ccc21	i	i	i	-4.43*	-9.3	i
Cc1nc2ccc(NS(=O)(=O)c3c(F)cc(F)cc3Br)cc2s1	.	.	.	.	.	i
Cc1ccc(OCCNC(=O)c2cc(C(=O)NCCOc3ccc(C)cc3)cc([N+](=O)[O-])c2)cc1	i	10*	i	1.59	-3.5	i
COCCNC(=O)C12CC3CC(C1)CC(c1ccccc1)(C3)C2	i	i	i	-0.04	-8.7	i
CCOC(=O)c1ccc(S(=O)(=O)N2CCN(C(=O)c3cccc(S(=O)(=O)N4CC(C)OC(C)C4)c3)CC2)cc1 (stereo unspecified)	.	.	.	.	.	i
Cc1sc2ncnc(SCC(=O)c3ccc(O)cc3O)c2c1C	8*	i	i	0.55	1.2	i
Cc1ccc(NC(=O)Cc2ccc(-c3ccccc3)cc2)nc1	i	i	i	0.99	-2.6	i
NNC(=O)c1cc2c(N3CCC(Cc4ccccc4)CC3)ncnc2s1	i	6*	i	0.99	-21.5	i
CN1CCN(C(=O)NCC23CC4CC(CC(C4)C2)C3)CC1	i	i	i	-0.94	-14.2	i
O=c1[nH]c(C(Cl)(Cl)Cl)nc2ccc3ccccc3c12	25*	i	i	0.06	5.1*	i
Cc1ccc(C)c(OCc2n[nH]c(=S)o2)c1	i	i	i	0.11	-11.4	i
COC(=O)c1ccc(C)c(NC(=O)C(CCSC)NC(=O)c2cc(OC)c(OC)c(OC)c2)c1 (stereo unspecified)	i	i	i	1.15	-9.0	i
COc1c(C)cc(C(=O)C2CCCN(C(=O)c3cc(C)n(C)n3)C2)cc1C (stereo unspecified)	i	i	i	-0.56	-1.2	i
CCNS(=O)(=O)c1ccc(Br)c(C(=O)OC(C)C(=O)NCC2CCCCC2)c1 (stereo unspecified)	.	.	.	.	.	i
COc1ccc(/C=C/C(=O)OCC(=O)NCCc2ccccc2)c(OC)c1	.	.	.	.	.	i

Bioassay records deposited in PubChem by Johns Hopkins Ion Channel Center.
